# Measurements of several laboratories.
# Cell line: PC-3
# Effect on: cell growth or viability
Compound,test,conditions,endpoint,value
Cc1c(Cc2ccccc2)c(=O)oc2c(C)c(OCC(=O)NN=Cc3ccc(Cl)cc3)ccc12,MTT,500 µg/mL,viability,5.27%
Nc1n[nH]c2nc(-c3cccc(O)c3)cc(-c3cc4cc(Cl)ccc4nc3N3CCOCC3)c12,MTT,72 h,IC50,0.166 µM
C=CC(=O)c1cccnc1Nc1cccc(C(F)(F)F)c1,SRB,48 h,GI50,11.4 µM
Cc1nc(NC(=O)N2CCC[C@H]2C(N)=O)sc1-c1ccnc(C(C)(C)C(F)(F)F)c1,MTT,,IC50,47.7 µM
Cc1c(Cc2ccccc2)c(=O)oc2c(C)c(OCC(=O)NN=Cc3ccc([N+](=O)[O-])cc3)ccc12,MTT,500 µg/mL,viability,5.03%
Cc1nc(Nc2ccc3c(c2)C(C)(C)C(=O)N3)c2ccccc2n1,MTT,,IC50,34.3 µM
Cc1ccc(-c2cc(-c3ccc(N(C)C)cc3)c3c(=O)n(C)c(=O)n(C)c3n2)cc1,MTT,48 h,IC50,21.5 µM
C=CC(=O)c1cccnc1Nc1cc(C(F)(F)F)ccc1OC,SRB,48 h,GI50,5.58 µM
CCc1c(C)c2ccc(OCc3nnc(S)n3N)c(C)c2oc1=O,MTT,500 µg/mL,viability,3.08%
COc1cc2ncnc(Nc3ccc4c(c3)/C(=C/c3ccccc3)C(=O)N4C)c2cc1OC,MTT,,IC50,37.9 µM
COc1ccc(-c2cc(-c3cc(OC)ccc3OC)c3c(=O)n(C)c(=O)n(C)c3n2)cc1,MTT,48 h,IC50,24.6 µM
CCc1c(C)c2ccc(OCC(=O)NNC(=S)Nc3ccccc3)c(C)c2oc1=O,MTT,500 µg/mL,viability,2.61%
COc1cc2ncnc(Nc3ccc4c(c3)/C(=C/c3cccc(Cl)c3)C(=O)N4C)c2cc1OC,MTT,,IC50,22.2 µM
COc1ccc(-c2cc(-c3ccccc3Cl)c3c(=O)n(C)c(=O)n(C)c3n2)cc1,MTT,48 h,IC50,6.79 µM
Cc1c(Cc2ccccc2)c(=O)oc2c(C)c(OCC(=O)NN=Cc3ccccc3)ccc12,MTT,250 µg/mL,viability,14.1%
Cc1nc(Nc2ccc3c(c2)C(C)(C)C(=O)N3C)c2ccccc2n1,MTT,,IC50,26.3 µM
Cc1ccc(-c2cc(-c3ccc(Cl)c(F)c3)c3c(=O)n(C)c(=O)n(C)c3n2)cc1,MTT,48 h,IC50,41.5 µM
CC(=NNC(=O)COc1ccc2c(C)c(Cc3ccccc3)c(=O)oc2c1C)c1ccc(Br)cc1,MTT,250 µg/mL,viability,3.08%
COc1ccc(-c2cc(-c3ccc(Cl)cc3)c3c(=O)[nH]c(=O)[nH]c3n2)cc1,MTT,48 h,IC50,5.24 µM
O=C(NO)c1ccc(CNc2nc3cccc(-c4ccc5c(c4)OCO5)n3n2)cc1,SRB,,GI50,0.63 µM
COc1ccc(-c2cc(-c3ccc(Br)cc3)c3c(=O)n(C)c(=O)n(C)c3n2)cc1,MTT,48 h,IC50,8.58 µM
Cc1nc(N(Cc2ccccc2)c2ccc3c(c2)/C(=C/c2ccccc2)C(=O)N3Cc2ccccc2)c2ccccc2n1 (mixture of isomers),MTT,,IC50,0.56 µM
COc1ccc(-c2cc(-c3ccc(Cl)cc3)c3c(=O)n(C)c(=O)n(C)c3n2)cc1,MTT,48 h,IC50,13.5 µM
CCCOc1nc(-c2cccc(O)c2)cc(-c2cc3cc(Cl)ccc3nc2N2CCOCC2)c1C#N,MTT,72 h,IC50,0.542 µM
COc1ccc(-c2cc(-c3cccc(Br)c3)c3c(=O)[nH]c(=O)[nH]c3n2)cc1,MTT,48 h,IC50,18.5 µM
CCCOc1ccc2c(C)c(CC)c(=O)oc2c1C,MTT,125 µg/mL,viability,56.8%
